Assays:
[1] = system: HEK-AT1AR cells; test: Resensitization of ATII-induced Ca2+ signaling; format: cell-based, human; conditions: SM-19712 10 μM, 20 min and 2 h recovery
Method in brief: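 HEK-AT1AR cells were exposed to ATII (100 nM) or vehicle for 1 h at 37°C, washed, and allowed to recover in agonist-free medium at 37°C. They were then rechallenged with ATII (100 nM) while [Ca2+]i was measured. The [Ca2+]i change is expressed as % of the vehicle-pretreated response. Inhibitor (10 μM) or DMSO was preincubated 20–60 min and kept in buffers throughout. Mean ± SE, n ≥ 3.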

[2] = system: SK-N-MC cells; test: CGRP-induced Ca2+ signaling, desensitization and resensitization; format: cell-based, human; conditions: SM-19712 10 μM
Method in brief: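 SK-N-MC cells (endogenous CLR/RAMP1) were loaded with Fura-2AM for [Ca2+]i at 37°C. Single challenge used CGRP 100 nM. Desensitization: CGRP 100 nM or vehicle (1 h, 37°C), wash, CGRP-free recovery (4 h for resensitization), then CGRP 100 nM rechallenge. SM-19712 10 μM or DMSO was preincubated 20–60 min and kept throughout. Response was expressed as % of vehicle-treated cells.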

[3] = system: HEK-CLR-RAMP1+βARR2-GFP cells; test: Trafficking and colocalization of β-arrestin2-GFP and CLR/RAMP1; format: cell-based, human; conditions: recovery up to 4 h in CGRP-free medium
Method in brief: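 HEK-CLR-RAMP1 cells transiently transfected with β-arrestin2-GFP had surface CLR (HA11) and RAMP1 (Myc) labelled. Cells were given CGRP (2 min to 1 h), washed, and recovered in CGRP-free medium for 1–4 h. SM-19712 10 μM, bafilomycin A1 0.15 or 1 μM, or DMSO was preincubated 20–60 min and kept throughout. After PFA fixation and confocal imaging, β-arrestin2/CLR endosomal colocalization coefficient was measured at 4 h recovery.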

[4] = system: HEK-CLR-RAMP1 cells; test: CLR and RAMP1 endocytosis and recycling; format: cell-based, human
Method in brief: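 Surface CLR and RAMP1 on HEK-CLR-RAMP1 cells were antibody-labelled via HA11 and Myc epitopes (1:100, 30 min, 37°C). Cells then received CGRP 100 nM for 1 h, were washed, and recovered 0–6 h in CGRP-free medium. Cells were either treated with SM-19712 10 μM (20–60 min preincubation, kept throughout) or transfected 72 h earlier with ECE-1 vs non-targeting siRNA. Confocal scoring gave % total cellular fluorescence at plasma membrane at 6 h.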

[5] = system: HEK-CLR-RAMP1 cells; test: Endocytosis and degradation of internalized 125I-His8-CGRP; format: cell-based, human; conditions: 30 min after internalization; SM-19712 10 μM, bafilomycin A1 0.15 or 1 μM
[6] = target: T1, recombinant human (rh) ECE-1 (Homo sapiens, UniProt P42892); test: Peptide degradation by rhECE-1; format: biochemical; conditions: inhibitor 100 μM
T1 sequence (P42892 1-770): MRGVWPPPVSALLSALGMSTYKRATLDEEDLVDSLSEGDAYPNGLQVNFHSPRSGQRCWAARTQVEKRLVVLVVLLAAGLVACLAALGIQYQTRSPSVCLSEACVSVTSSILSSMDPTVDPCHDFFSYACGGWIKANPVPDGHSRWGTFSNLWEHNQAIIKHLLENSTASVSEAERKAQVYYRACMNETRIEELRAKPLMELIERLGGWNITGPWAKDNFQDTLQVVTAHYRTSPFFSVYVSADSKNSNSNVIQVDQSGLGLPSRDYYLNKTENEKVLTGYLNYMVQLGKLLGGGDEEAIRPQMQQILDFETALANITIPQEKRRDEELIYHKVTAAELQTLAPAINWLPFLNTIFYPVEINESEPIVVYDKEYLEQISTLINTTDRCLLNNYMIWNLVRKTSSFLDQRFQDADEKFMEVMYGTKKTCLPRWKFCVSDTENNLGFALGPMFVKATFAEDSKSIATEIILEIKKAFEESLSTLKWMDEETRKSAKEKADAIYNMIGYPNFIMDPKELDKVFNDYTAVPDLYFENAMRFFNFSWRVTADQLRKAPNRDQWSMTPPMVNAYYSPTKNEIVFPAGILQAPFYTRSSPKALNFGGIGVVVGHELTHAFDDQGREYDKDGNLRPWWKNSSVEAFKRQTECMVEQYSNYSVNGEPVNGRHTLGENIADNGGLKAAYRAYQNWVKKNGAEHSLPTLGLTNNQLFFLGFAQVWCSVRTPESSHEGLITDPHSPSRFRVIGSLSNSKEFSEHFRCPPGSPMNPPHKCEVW
Method in brief: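 Where used, the ECE-1 inhibitor (100 μM) was preincubated with enzyme on ice for 30 min at matching pH before substrate was added. Products were resolved by reversed-phase HPLC and identified by MALDI TOF/TOF mass spectrometry.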

[7] = system: HEK-CLR-RAMP1 cells; test: CGRP-induced Ca2+ signaling, desensitization and resensitization; format: cell-based, human; conditions: SM-19712 10 μM
Method in brief: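 HEK-CLR-RAMP1 cells were loaded with Fura-2AM; [Ca2+]i read at 37°C. Single challenge used CGRP 30 nM. For desensitization/resensitization: CGRP 100 nM or vehicle (1 h, 37°C), wash, 0–6 h recovery, CGRP 30 nM rechallenge. Variants: SM-19712 10 μM (20–60 min preincubation, kept throughout); ECE-1 or non-targeting siRNA pools, 72 h; transient ECE-1a-d-GFP. Response given as % of vehicle-treated cells, n ≥ 3.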

[8] = system: HEK-B2R cells; test: B2R recycling and colocalization with β-arrestin2-GFP; format: cell-based, human; conditions: SM-19712 10 μM
Method in brief: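 HEK cells stably expressing HA-tagged B2R or B2R-V2RCT were transiently transfected with β-arrestin2-GFP. Surface receptors were labelled with anti-HA11 (1:100, 30 min, 37°C), then given BK 100 nM for 10 min and recovered in BK-free medium (B2R 1 h; B2R-V2RCT 2 h). SM-19712 10 μM or DMSO was preincubated 20–60 min and kept throughout. Cells were PFA-fixed for confocal imaging; plasma-membrane fraction of fluorescence and colocalization coefficient (0–1) were scored in >20 cells/experiment, n ≥ 3.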

Structure (SMILES): Cc1nn(-c2ccccc2)c(NC(=O)NS(=O)(=O)c2ccc(Cl)cc2)c1C#N.[Na] [SM-19712]
- Effect on resensitization of ATII-induced Ca2+ signaling [1]: did not affect resensitization at either time
- Effect on response to a single challenge with CGRP ([Ca2+]i) ([2]; CGRP 100 nM): did not affect magnitude or duration
- Effect on desensitization of CGRP-induced Ca2+ signaling [2]: did not affect desensitization
- Inhibition of resensitization of CGRP-induced Ca2+ signaling ([2]; 4 h recovery): 33%
- Effect on localization of CLR (RAMP1) and β-arrestin2 during recovery [3]: caused their retention in endosomes
- Inhibition of recycling of CLR (CLR at the plasma membrane) ([4]; 6 h recovery after CGRP 100 nM 1 h, SM-19712 10 μM, siRNA 72 h): > 50%
- Effect on localization of CLR/RAMP1 after recovery in CGRP-free medium ([4]; CGRP 100 nM 1 h, wash, 6 h recovery): caused their retention in endosomes even at 6 h
- Effect on degradation of internalized 125I-His8-CGRP [5]: prevented degradation
- Effect on rhECE-1 degradation of CGRP ([6]; preincubated with ECE-1 on ice 30 min, pH 5.5): abolished
- Effect on rhECE-1 degradation of BK ([6]; rhECE-1 83 nM, pH 5.5 and 7.4): prevented this degradation
- Effect on response to a single challenge with CGRP ([Ca2+]i) ([7]; CGRP 30 nM): did not affect magnitude or duration
- Effect on desensitization of CGRP-induced Ca2+ signaling [7]: did not affect desensitization
- Effect on resensitization of CGRP-induced Ca2+ signaling ([7]; 0–6 h recovery): strongly inhibited resensitization at all times
- Effect on colocalization coefficient of β-arrestin2 and B2R ([8]; 1 h recovery): did not affect colocalization with B2R
- Reduction of recycling of B2R ([8]; BK 100 nM 10 min, 1 h recovery): < 10%
- Effect on BK-induced trafficking of B2R and β-arrestin2 ([8]; BK 100 nM 10 min, 60 min recovery): did not affect this trafficking

From paper PMC2099187 (The Journal of Cell Biology, 2007)
